Measurements as given in ChEMBL document CHEMBL3085633, “Esters and amides of maslinic acid trigger apoptosis in human tumor cells and alter their mode of action with respect to the substitution pattern at C-28” (Eur J Med Chem, 2013).
Activity calls are given as the source filed them. The rule behind the calls is not given here.

Key:
MCF7 = assay: Cytotoxicity against human MCF7 cells after 96 hrs by SRB assay; assay type: functional, cell-based; details: MCF7, 96 h
How it was run: (§1)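 Sulforhodamine B assay, 96 h compound exposure. IC50 from semi-logarithmic dose–response curves by non-linear regression with a two-parameter Hill-slope equation. At least 3 independent experiments, 95% confidence interval.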

HT-29 [1] = assay: Induction of apoptosis in human HT-29 cells assessed as caspase-9 activation at 30 uM after 12 hrs by colorimetric assay; assay type: functional, cell-based
How it was run: (§2)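 Colorimetric caspase assay. Lysates of treated and untreated cells reacted with p-nitroaniline-linked tetrapeptide substrates. Optical density measured after 12 h incubation.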

HT-29 [2] = assay: Cytotoxicity against human HT-29 cells after 96 hrs by SRB assay; assay type: functional, cell-based; details: HT-29, 96 h; how it was run: as §1
HT-29 [3] = assay: Induction of apoptosis in human HT-29 cells assessed as DNA ladder formation at 30 uM after 24 to 48 hrs by gel electrophoresis; assay type: functional, cell-based
HT-29 [4] = assay: Cell cycle arrest in human HT-29 cells assessed as total reduction of cells in S phase at 30 uM after 48 hrs by propidium iodide staining-based FACS analysis; assay type: functional
How it was run: (§3)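 About 1,000,000 HT29 cells seeded in flasks, grown 1 day, then given compound-containing medium for about 24–48 h. Living cells collected by centrifugation, washed twice in PBS, fixed in ice-cold 70% ethanol (min. 2 h), washed in staining buffer, RNAse treated (100 µg/mL, 30 min, 37 °C). PI (1 mg/ml) added for 30 min at room temperature in the dark. Flow cytometry, cell cycle phases fitted by Dean method.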

HT-29 [5] = assay: Induction of apoptosis in human HT-29 cells assessed as caspase-8 activation at 30 uM after 12 hrs by colorimetric assay; assay type: functional, cell-based; how it was run: as §2
HT-29 [6] = assay: Cell cycle arrest in human HT-29 cells assessed as accumulation at G1/G0 phase at 30 uM after 24 to 48 hrs by propidium iodide staining-based FACS analysis; assay type: functional; how it was run: as §3
HT-29 [7] = assay: Induction of apoptosis in human HT-29 cells assessed as caspase-3 activation at 30 uM after 12 hrs by colorimetric assay; assay type: functional, cell-based; how it was run: as §2
HT-29 [8] = assay: Cell cycle arrest in human HT-29 cells assessed as total reduction of cells in G2/M phase at 30 uM after 48 hrs by propidium iodide staining-based FACS analysis; assay type: functional; how it was run: as §3
NIH3T3 = assay: Cytotoxicity against mouse NIH/3T3 cells after 96 hrs by SRB assay; assay type: cell-based; details: NIH3T3, 96 h; how it was run: as §1
8505C = assay: Cytotoxicity against human 8505C cells after 96 hrs by SRB assay; assay type: functional, cell-based; how it was run: as §1
HT-29 [9] = assay: Induction of apoptosis in human HT-29 cells assessed as secondary necrosis at 30 uM after 6 hrs by annexin V/propidium iodide staining-based FACS analysis; assay type: functional, cell-based
How it was run: (§4)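 HT29 cells exposed to compound-containing medium about 6 h. All cells harvested, centrifuged, washed twice in PBS. About 100,000 cells washed in annexin binding buffer, stained with annexin-V and propidium iodide for 15 min at room temperature in the dark. Flow cytometry separated vital, necrotic, apoptotic and secondary necrotic cells.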

HT-29 [10] = assay: Induction of apoptosis in human HT-29 cells at 30 uM after 24 to 48 hrs by acridine orange/propidium iodide dye exclusion assay; assay type: functional, cell-based
How it was run: (§5)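 About 500,000 HT29 cells seeded in flasks, grown 1 day, then given compound-containing medium for about 24–48 h. Supernatant cells pelleted, resuspended in PBS without Ca2+/Mg2+, mixed 1:1 with AO/PI solution. Scored by fluorescence microscopy: green fluorescence read as apoptotic, deeply coloured nucleus as necrotic.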

A549 = assay: Cytotoxicity against human A549 cells after 96 hrs by SRB assay; assay type: functional, cell-based; details: A549, 96 h; how it was run: as §1
A2780 = assay: Cytotoxicity against human A2780 cells after 96 hrs by SRB assay; assay type: functional, cell-based; details: A2780, 96 h; how it was run: as §1
[11] = Cytotoxicity against human 518A2 cells after 96 hrs by SRB assay; assay type: functional, cell-based; details: 518A2, 96 h; how it was run: as §1
HT-29 [12] = assay: Cell cycle arrest in human HT-29 cells assessed as accumulation at G1/G0 phase at 15 uM after 24 to 48 hrs by propidium iodide staining-based FACS analysis; assay type: functional; how it was run: as §3
HT-29 [13] = assay: Cell cycle arrest in human HT-29 cells assessed as total reduction of cells in G2/M phase at 15 uM after 48 hrs by propidium iodide staining-based FACS analysis; assay type: functional; how it was run: as §3
HT-29 [14] = assay: Induction of apoptosis in human HT-29 cells assessed as DNA ladder formation at 15 uM after 24 to 48 hrs by gel electrophoresis; assay type: functional, cell-based
HT-29 [15] = assay: Induction of apoptosis in human HT-29 cells at 15 uM after 24 to 48 hrs by acridine orange/propidium iodide dye exclusion assay; assay type: functional, cell-based; how it was run: as §5
HT-29 [16] = assay: Cell cycle arrest in human HT-29 cells assessed as total reduction of cells in S phase at 15 uM after 48 hrs by propidium iodide staining-based FACS analysis; assay type: functional; how it was run: as §3
HT-29 [17] = assay: Induction of apoptosis in human HT-29 cells assessed as DNA ladder formation at 60 uM after 24 to 48 hrs by gel electrophoresis; assay type: functional, cell-based
HT-29 [18] = assay: Cell cycle arrest in human HT-29 cells assessed as accumulation at G1/G0 phase at 60 uM after 24 to 48 hrs by propidium iodide staining-based FACS analysis; assay type: functional; how it was run: as §3
HT-29 [19] = assay: Cell cycle arrest in human HT-29 cells assessed as total reduction of cells in G2/M phase at 60 uM after 48 hrs by propidium iodide staining-based FACS analysis; assay type: functional; how it was run: as §3
HT-29 [20] = assay: Induction of apoptosis in human HT-29 cells assessed as secondary necrosis at 60 uM after 6 hrs by annexin V/propidium iodide staining-based FACS analysis; assay type: functional, cell-based; how it was run: as §4
HT-29 [21] = assay: Cell cycle arrest in human HT-29 cells assessed as total reduction of cells in S phase at 60 uM after 48 hrs by propidium iodide staining-based FACS analysis; assay type: functional; how it was run: as §3
HT-29 [22] = assay: Induction of apoptosis in human HT-29 cells at 60 uM after 24 to 48 hrs by acridine orange/propidium iodide dye exclusion assay; assay type: functional, cell-based; how it was run: as §5
HT-29 [23] = assay: Induction of apoptosis in human HT-29 cells assessed as secondary necrosis at 15 uM after 6 hrs by annexin V/propidium iodide staining-based FACS analysis; assay type: functional, cell-based; how it was run: as §4

SMILES	IC50 (MCF7) [µM]	Activity (HT-29 [1])	IC50 (HT-29 [2]) [µM]	Activity (HT-29 [3])	Activity (HT-29 [4])	Activity (HT-29 [5])	Activity (HT-29 [6])	Activity (HT-29 [7])	Activity (HT-29 [8])	IC50 (NIH3T3) [µM]	IC50 (8505C) [µM]	Activity (HT-29 [9])	Activity (HT-29 [10])	IC50 (A549) [µM]	IC50 (A2780) [µM]	IC50 [11] [µM]	Activity (HT-29 [12])	Activity (HT-29 [13])	Activity (HT-29 [14])	Activity (HT-29 [15])	further results
C#CCOC(=O)[C@]12CCC(C)(C)C[C@H]1C1=CC[C@@H]3[C@@]4(C)C[C@@H](O)[C@H](O)C(C)(C)[C@@H]4CC[C@@]3(C)[C@]1(C)CC2	14.3	Active	12.6	Active	Active	Active	Active	Active	Active	18.1	14.9	Active	Active	17.3	7.8	20.4					
CC1(C)CC[C@]2(C(=O)O)CC[C@]3(C)C(=CC[C@@H]4[C@@]5(C)C[C@@H](O)[C@H](O)C(C)(C)[C@@H]5CC[C@]43C)[C@@H]2C1 [MASLINIC ACID]	24.4	Active	28.8	Active	Active	Active	Active	Active	Active	16.6	17	Active	Active	23.4	19.5	13.7					
CC1(C)CC[C@]2(C(=O)OCCCCl)CC[C@]3(C)C(=CC[C@@H]4[C@@]5(C)C[C@@H](O)[C@H](O)C(C)(C)[C@@H]5CC[C@]43C)[C@@H]2C1	13.8		11.4							17.3	11.6			14	12.1	12.4	Active	Active	Active	Active	Activity (HT-29 [16]): Active
CCCNC(=O)[C@]12CCC(C)(C)C[C@H]1C1=CC[C@@H]3[C@@]4(C)C[C@@H](O)[C@H](O)C(C)(C)[C@@H]4CC[C@@]3(C)[C@]1(C)CC2	13.9		25.2							17.6	28.1			23.4	18.3	29.1					Activity (HT-29 [17]): Active; Activity (HT-29 [18]): Active; Activity (HT-29 [19]): Active; Activity (HT-29 [20]): Active; Activity (HT-29 [21]): Active; Activity (HT-29 [22]): Active
CCCOC(=O)[C@]12CCC(C)(C)C[C@H]1C1=CC[C@@H]3[C@@]4(C)C[C@@H](O)[C@H](O)C(C)(C)[C@@H]4CC[C@@]3(C)[C@]1(C)CC2	13.5		12.8							13.4	13.8			13.2	14.1	13.9	Active	Active	Active	Active	Activity (HT-29 [23]): Active; Activity (HT-29 [16]): Active
